# Screens from PubChem BioAssay.
# This is a sample that favours compounds with a hit; in the whole collection about 2.3% have one here.
# SUMO1 PPI mod: SUMO1-SIM interaction modulation | P63165 | SUMO1 binding to a labelled peptide, TR-FRET, 1 h | inhibition, % at 20 µM | 360,000 compounds, 0.33% hits | AID 602429; in the data active = inhibition above about 37%
# Target sequence (P63165 whole entry, looked up): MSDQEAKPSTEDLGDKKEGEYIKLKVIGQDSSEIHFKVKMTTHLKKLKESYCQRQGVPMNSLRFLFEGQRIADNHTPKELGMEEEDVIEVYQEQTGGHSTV
# LMPTP block: LMPTP (human) inhibition; P24666; recombinant LMPTP-A, OMFP fluorogenic substrate, fluorescence intensity; inhibition, % at 20 µM; 360,000 compounds, 0.22% hits; AID 651560;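 active = compounds that cut the enzyme signal by at least half of the control window in the single-dose screen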
# Target sequence (P24666 whole entry, looked up): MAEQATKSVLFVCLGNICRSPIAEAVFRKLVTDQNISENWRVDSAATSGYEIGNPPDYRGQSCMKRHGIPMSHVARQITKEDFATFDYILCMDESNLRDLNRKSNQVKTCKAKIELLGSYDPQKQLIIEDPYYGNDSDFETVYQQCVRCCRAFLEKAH
#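 Buffer or medium: Bis-Tris pH 6.0, DTT, detergent; Assay system: LMPTP-A enzyme; Quantity: 0.625 nM enzyme; Detection: endpoint fluorescence intensity; Times: 50 min dark incubation at room temperature; Controls: substrate-only low control, DMSO enzyme-plus-substrate high control; Doses: single 20 µM dose; Read-out: percent inhibition versus substrate-only and uninhibited controls; Reagent: 400 µM OMFP.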
# Scp1 inh: blocks human Scp-1 phosphatase activity; Q9GZU7; Recombinant Scp1, phosphopeptide, malachite green phosphate absorbance; inhibition, % at 20 µM; 340,000 compounds, 0.88% hits; AID 493091;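 active = inhibition above about 50% at 20 µM, limit read from the data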
# Target sequence (Q9GZU7 76-261 limits assumed): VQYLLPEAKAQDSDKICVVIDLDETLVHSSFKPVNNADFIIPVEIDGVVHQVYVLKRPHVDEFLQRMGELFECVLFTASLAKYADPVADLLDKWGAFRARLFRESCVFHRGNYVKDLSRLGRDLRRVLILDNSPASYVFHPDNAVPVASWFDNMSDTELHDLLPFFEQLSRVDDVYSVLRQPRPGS
#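 Material – SCP-1 phosphatase catalytic domain, residues 76-261 · Buffer or medium – Acidic Tris acetate buffer with magnesium and detergent · Also added – Phospho 17-mer peptide substrate · Compound – single 20 µM dose, 1% DMSO · Times – 45 min room-temperature reaction, 5 min colour, 30 min stabiliser · Technique – Phosphate-binding colour reagent, absorbance read at 630 nm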
# Rpn11 inh: Rpn11 (human) deubiquitinase inhibition; 360,000 compounds, 0.59% hits; inhibition, % at 20 µM; human 26S proteasome, Ub4-pepOG fluorescence polarization; 20S core pre-blocked with epoxomicin; AID 588493;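 active = inhibition at 20 µM, scaled to each plate's controls, above about 33%, limit read from the data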
# STEP inh: STEP (human) phosphatase inhibition; AID 588621; inhibition, % at 20 µM; recombinant STEP, OMFP fluorogenic substrate, fluorescence; 360,000 compounds, 0.25% hits; P54829;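 active = inhibition at 20 µM, scaled per plate between control wells, above about 37%, limit read from the data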
#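 System: isolated STEP enzyme; schedule: 20 min enzyme reaction at room temperature, protected from light; medium: Bis-Tris buffer pH 6.0, 2.5 mM DTT, 0.005% Tween 20; signal: fluorescence, 480/540 nm; dosing: single compound dose of 20 µM, 1% DMSO final; also added: OMFP substrate, 25 µM final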
# DNMT1 inh: DNMT1 (human) enzyme inhibition | DNMT1 molecular beacon, Hinp1I cleavage, fluorescence | 360,000 compounds, 0.83% hits | inhibition (reported as % activation of signal), % at 10 µM | P26358; in the data active = inhibition above about 50%
# A number is an active result; 0 = inactive; - = not tested or not shown.
SMILES,SUMO1 PPI mod,LMPTP block,Scp1 inh,Rpn11 inh,STEP inh,DNMT1 inh
CN(C(=O)COC(=O)c1ccc(-c2ccc(O)cc2)cc1)C1CCS(=O)(=O)C1 (stereo unspecified),38.6,0,0,0,0,0
Cc1ccc2nc(-c3cc(-c4ccccc4)no3)cn2c1,62.1,0,0,0,0,0
O=C(COC(=O)/C=C/c1cccc(Br)c1)NC1CCCC1,0,0,0,0,0,0
CCOC(=O)C1=C(C)N(C)C(=O)NC1c1cccc(O)c1 (stereo unspecified),56,0,0,0,0,0
CC1CCN(CCCNC(=O)c2coc3nc4ccccc4nc23)CC1,0,0,0,0,0,0
COc1ccc(CNC(=O)COC(=O)c2cnccn2)cc1,0,0,0,0,0,0
COc1ccccc1C(=O)NCC(=O)OCC(=O)Nc1ccc2[nH]c(=O)[nH]c2c1,47,0,0,0,0,0
CN(C)c1ccc(N=Nc2ccc(S(N)(=O)=O)cc2)cc1,0,53.0,0,0,93.9,0
CCOc1ccc(NC(=O)N2CCC(c3nc4ccccc4[nH]3)CC2)cc1,0,0,0,0,0,0
COc1cccc(NC(=O)CN(C)C(=O)CSc2ccc3c(c2)OCCO3)c1,0,0,0,0,0,0
CCOC(=O)c1c(NC(=O)CSc2nnnn2C)sc(C)c1C,0,0,0,0,0,0
CCCCn1c(NC(=O)c2ccccc2)c(C#N)c2nc3ccccc3nc21,42,0,0,-,0,76
Fc1ccc(-n2nnnc2-c2cnc(-c3cccs3)nc2C(F)(F)F)cc1,0,0,0,0,0,0
CCOc1ncccc1C(=O)OCC(=O)c1cc(OC)c(OC)c(OC)c1,0,0,0,0,0,0
Cc1ccc2c(c1)c(/C=C/c1cc[n+](C)cc1)c(C)n2C,0,0,53.8,-,0,0
c1coc(-c2nc(-c3ccco3)c(-c3ccco3)nc2-c2ccco2)c1,83.2,81.8,92.7,-,94.1,116.8
O=C(OCCNc1nc(-c2ccccc2)nc2ccccc12)c1ccncc1,0,62,0,0,0,0
O=c1[nH][nH]c(=S)n1C1CCCCC1,-,-,72,-,-,-
O=C(CCN1C(=O)c2ccccc2C1=O)N1CCN(C(=O)c2ccccc2)CC1,0,0,0,0,0,0
Cc1ccc(-n2nc3c(=O)n(CC(=O)NCc4ccccn4)nc(C)c3c2C)cc1,0,0,0,0,0,0
O=C(OCCNc1nc(-c2ccccc2)nc2ccccc12)c1cccnc1,0,62,0,0,0,0
CCOc1ccccc1NC1=C(OC)C(=O)C(Nc2ccccc2OCC)=C(OC)C1=O,0,0,0,0,0,0
C=CCc1cccc2cc(C(=O)Nc3ccc(F)cc3)c(=O)oc12,0,0,0,0,0,0
CCN(CC)Cc1cc(Nc2c3ccccc3nc3c4ccccc4n(C)c23)cc(CN(CC)CC)c1O,0,76.8,0,0,0,0
CCCCN(C)CC(O)Cn1cc(/C=C/C(=O)c2ccc(C)cc2)c2ccccc21 (stereo unspecified),0,0,0,45.5,0,0
SMILES,SUMO1 PPI mod,LMPTP block,Scp1 inh,Rpn11 inh,STEP inh,DNMT1 inh
Oc1ccc2ccccc2c1/C=N/Nc1ccccc1,0,0,0,0,51.9,0
Cc1noc(C)c1NC(=O)N(C)C[C@H]1Oc2c(NC(=O)Nc3ccc4c(c3)OCO4)cccc2C(=O)N([C@H](C)CO)C[C@@H]1C,0,0,0,0,0,0
CN(C)c1ccc(C=c2c3ccccc3n3c2c2ccccc2[n+]3C)cc1,119,78,0,0,0,0
CCN(CC)c1ccc(NC(=O)Cn2ncc3c(C)n(Cc4ccccc4F)c(C)c3c2=O)c(C)c1,0,0,0,0,0,60.0
CC(C)Nc1ncnc2c1cnn2-c1ccc(Cl)cc1,0,0,0,0,0,86
CC(=O)Nc1cc(-c2cccc(NS(C)(=O)=O)c2)cn2c(-c3cccc(C(F)(F)F)c3)cnc12,0,0,-,0,0,0
CCOC(=O)c1c2c(n(C)c1C)C(=O)C(=O)c1ccc(Br)cc1-2,0,0,0,0,0,88.5
Cc1nc2ccccc2c2ncccc12,0,0,0,0,0,0
O=S(=O)(Nc1ccc(O)c2ncccc12)c1ccccc1F,0,0,-,0,0,58.7
COc1ccc(/C=C2\N=C3CCCCCN3C2=O)cc1OC,0,0,0,0,0,0
